Data reported in ChEMBL document CHEMBL4152210, “Design, synthesis, anti-lung cancer activity, and chemosensitization of tumor-selective MCACs based on ROS-mediated JNK pathway activation and NF-κB pathway inhibition” (Eur J Med Chem, 2018).
The source made the active and inactive calls. No cut-off for these calls is given here.

Experiments:
[1] = tested on: NCI-H460; assay: Cytotoxicity against human H460 cells assessed as reduction in cell viability after 72 hrs by MTT assay; assay type: functional, cell-based; details: NCI-H460, 72 h
Outline: (§1)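 Cells in RPMI 1640 with 10% heat-inactivated FBS and penicillin/streptomycin at 37 °C, 5% CO2. Seeded at 4000 per well, adhered overnight, then exposed to graded compound concentrations in triplicate wells for 72 h. MTT (5 mg/mL stock) added for 4 h, dissolved in DMSO, A490 read. IC50 is the concentration reducing viability by 50% versus untreated control.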

[2] = tested on: NCI-H1650; assay: Cytotoxicity against human NCI-H1650 cells assessed as reduction in cell viability after 72 hrs by MTT assay; assay type: functional, cell-based; details: NCI-H1650, 72 h; outline: as §1
[3] = tested on: NCI-H1975; assay: Cytotoxicity against human NCI-H1975 cells assessed as reduction in cell viability after 72 hrs by MTT assay; assay type: functional, cell-based; details: NCI-H1975, 72 h; outline: as §1
[4] = Selectivity index, ratio of IC50 for human HL7702 cells to IC50 for human NCI-H1650 cells; assay type: toxicity
Outline: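 Selectivity index taken as the logarithm of the ratio of the HL7702 IC50 to the cancer-line IC50. […] Not calculated when an IC50 was lacking.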

[5] = tested on: A549; assay: Induction of apoptosis in human A549 cells assessed as increase in PARP level after 24 hrs by Western blot analysis; assay type: functional, cell-based
Outline: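 A549 treated at 1, 5 or 10 µM, or with BMS345541 (20 µM), for 24 h. Cleaved PARP and Bax detected by western blot (10% SDS-PAGE, PVDF, 5% milk block, HRP secondary).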

[6] = tested on: A549; assay: Induction of apoptosis in human A549 cells assessed as increase in caspase-3 level after 24 hrs by Western blot analysis; assay type: functional, cell-based
[7] = tested on: A549; assay: Induction of ROS generation in human A549 cells at 10 uM after 12 hrs by DCFDA staining based flow cytometric analysis; assay type: functional, cell-based; details: in the assay text read “after 9 hrs” for “after 12 hrs”
Outline: (§2)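 A549 (6 × 10^5 per 60 mm dish) exposed to 10 µM over a time course up to 12 h, or at 1, 5 or 10 µM for 9 h. Optional NAC (5 mM) pretreatment for 1 h before 10 µM for 9 h. Cells loaded with DCF-DA (10 µM) for 30 min at 37 °C in the dark, washed, and read by flow cytometry.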

[8] = tested on: A549; assay: Induction of ROS generation in human A549 cells at 10 uM preincubated with NAC for 1 hr followed by compound addition and measured after 9 hrs by DCFDA staining based flow cytometric analysis; assay type: functional, cell-based; outline: as §2
[9] = target: Mitogen-activated protein kinase 8/9 (Homo sapiens) (UniProt P45983+P45984); assay: Induction of JNK 1/2 phosphorylatyion in human A549 cells at 10 uM pretreated with 5 mM NAC for 1 hr followed by compound addition and measured after 6 hrs by Western blot analysis; assay type: cell-based
Chain of Mitogen-activated protein kinase 8/9 (Homo sapiens) (P45983 whole entry, looked up): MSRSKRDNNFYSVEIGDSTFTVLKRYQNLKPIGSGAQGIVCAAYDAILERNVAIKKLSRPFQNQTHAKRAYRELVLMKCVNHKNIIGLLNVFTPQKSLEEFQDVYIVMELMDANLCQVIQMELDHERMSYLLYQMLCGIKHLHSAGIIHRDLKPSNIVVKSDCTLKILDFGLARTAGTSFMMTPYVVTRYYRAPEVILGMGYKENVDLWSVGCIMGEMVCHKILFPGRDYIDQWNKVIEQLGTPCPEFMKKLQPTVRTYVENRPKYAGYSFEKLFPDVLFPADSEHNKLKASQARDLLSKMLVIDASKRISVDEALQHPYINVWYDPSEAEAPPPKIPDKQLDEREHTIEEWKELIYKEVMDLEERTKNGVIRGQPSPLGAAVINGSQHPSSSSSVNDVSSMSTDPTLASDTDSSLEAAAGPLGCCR
Chain of Mitogen-activated protein kinase 8/9 (Homo sapiens) (P45984 whole entry, looked up): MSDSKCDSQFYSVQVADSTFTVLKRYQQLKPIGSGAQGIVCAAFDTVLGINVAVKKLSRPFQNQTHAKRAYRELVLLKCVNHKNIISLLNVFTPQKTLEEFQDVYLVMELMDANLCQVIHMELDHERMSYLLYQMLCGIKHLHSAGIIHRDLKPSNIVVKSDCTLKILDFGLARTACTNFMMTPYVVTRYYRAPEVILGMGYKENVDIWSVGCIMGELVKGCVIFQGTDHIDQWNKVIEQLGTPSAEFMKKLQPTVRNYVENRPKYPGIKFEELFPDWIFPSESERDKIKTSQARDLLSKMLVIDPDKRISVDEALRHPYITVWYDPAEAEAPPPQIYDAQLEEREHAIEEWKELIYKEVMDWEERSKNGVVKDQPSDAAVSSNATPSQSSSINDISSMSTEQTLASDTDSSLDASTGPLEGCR
Outline: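 A549 exposed at 10 µM for varying times, or at various concentrations for 6 h. Inhibition arms pretreated 1 h with SP600125 (10 µM) or NAC (5 mM) before 10 µM for 6 h. Lysates run on 10% SDS-PAGE and transferred to PVDF. p-JNK probed, GAPDH as loading control.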

[10] = target: T1, NF-kappa-B inhibitor alpha (Homo sapiens) (UniProt P25963); assay: Inhibition of TNF-alpha induced IkappaBalpha degradation in human A549 cells at 1 to 10 uM preincubated for 1 hr followed by TNF-alpha addition and measured after 15 mins by Western blot analysis; assay type: cell-based
T1 sequence (whole entry): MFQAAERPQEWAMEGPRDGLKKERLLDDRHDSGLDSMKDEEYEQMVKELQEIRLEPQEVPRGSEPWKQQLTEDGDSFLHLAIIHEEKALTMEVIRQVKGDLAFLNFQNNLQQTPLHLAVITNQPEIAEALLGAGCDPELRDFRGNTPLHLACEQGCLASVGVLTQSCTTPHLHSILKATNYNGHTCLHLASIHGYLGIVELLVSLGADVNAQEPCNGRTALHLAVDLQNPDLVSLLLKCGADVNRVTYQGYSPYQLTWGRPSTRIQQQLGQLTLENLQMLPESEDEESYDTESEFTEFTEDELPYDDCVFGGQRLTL
Outline: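 A549 preincubated 1 h at 1, 5 or 10 µM, or with BMS345541 (20 µM), then stimulated with TNFα (1 ng/mL) for 15 min. NAC arm: 5 mM NAC for 1 h, then 10 µM for 1 h. IκBα detected by western blot, GAPDH as loading control.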

[11] = tested on: A549; assay: Antiproliferative activity against human A549 cells harboring IKKbeta at 6.67 to 60 uM after 24 hrs by MTT assay; assay type: functional, cell-based
Outline: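 A549 (seeded 3 × 10^5 per well, overnight) transfected with IKKβ plasmid or empty vector using lipofectamine 2000 in serum-free medium for 6 h, then moved to 1640 with 10% FBS. Treated at 60, 20 or 6.67 µM for 24 h. MTT (5 mg/mL stock) added for 4 h, formazan dissolved in DMSO, absorbance read at 490 nm.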

[12] = tested on: A549; assay: Chemosensitization activity in human A549 cells assessed as inhibition of clonogenic growth at 0.25 uM in presence of 0.25 uM cisplatin incubated for 2 days followed by replacement of growth media and measured after 8 days by crystal violet staining-based assay relative to control; assay type: functional
Outline: (§3)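 A549 seeded at 1000 cells per well in 6-well plates, exposed to drug alone or combined with cisplatin or 5-Fu over a concentration series. Drug-containing medium replaced after 2 days. After a further 8 days, fixed with 1% methanol/1% formaldehyde and stained with 0.5% crystal violet. Percent inhibition at each concentration calculated relative to control.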

[13] = tested on: A549; assay: Chemosensitization activity in human A549 cells assessed as inhibition of clonogenic growth at 0.25 uM in presence of 0.74 uM cisplatin incubated for 2 days followed by replacement of growth media and measured after 8 days by crystal violet staining-based assay relative to control; assay type: functional; outline: as §3
[14] = tested on: A549; assay: Anticlonogenic activity against human A549 cells assessed as inhibition of clonogenic growth at 0.25 uM incubated for 2 days followed by replacement of growth media and measured after 8 days by crystal violet staining-based assay relative to control; assay type: functional; outline: as §3
[15] = tested on: A549; assay: Anticlonogenic activity against human A549 cells assessed as inhibition of clonogenic growth at 0.5 uM incubated for 2 days followed by replacement of growth media and measured after 8 days by crystal violet staining-based assay relative to control; assay type: functional; outline: as §3
[16] = tested on: A549; assay: Anticlonogenic activity against human A549 cells assessed as inhibition of clonogenic growth at 1 uM incubated for 2 days followed by replacement of growth media and measured after 8 days by crystal violet staining-based assay relative to control; assay type: functional; outline: as §3
[17] = tested on: A549; assay: Induction of apoptosis in human A549 cells at 10 uM pretreated with 5 mM NAC for 1 hr followed by compound addition and measured after 24 hrs by Annexin V-FITC/propidium iodide staining based flow cytometric analysis; assay type: functional, cell-based
Outline: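 A549 treated 24 h at 1, 5 or 10 µM, with BMS345541 20 µM as control. Inhibitor arms pretreated 1 h with NAC (5 mM) or SP600125 (10 µM) before 10 µM. Cells harvested with EDTA-free trypsin, stained with FITC Annexin V and PI for 15 min at room temperature in the dark, analysed by flow cytometry.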

Molecule `COc1cc(/C=C2\CN(C)C/C(=C\c3cc(OC)c(OC)c(OC)c3)C2=O)cc(OC)c1OC` has an IC50 [1] of 1000 nM, an IC50 [2] of 1500 nM and an IC50 [3] of 1000 nM. The “log(RatioIC50)” value [4] was 1.25, the Activity [5] was “Dose-dependent effect” and the Activity [6] was “Dose-dependent effect”. For the same molecule, the Activity [7] was “Dose-dependent effect”, the Activity [8] was “inactive” and the Activity [9] was “inactive”. The inhibition [10] was “Active”, the Activity [11] was “inactive” and the inhibition at 0.25 µM [12] was 51%. For the same molecule, the “inhibition (INH)” value [13] was 63%, the inhibition at 0.25 µM [14] was 2 to 11% and the inhibition at 0.5 µM [15] was 18%. The inhibition at 1 µM [16] was 44% and the Activity [17] was “inactive”.
